According to ChEMBL document CHEMBL4020844, “Regio- and Stereospecific Synthesis of Oridonin D-Ring Aziridinated Analogues for the Treatment of Triple-Negative Breast Cancer via Mediated Irreversible Covalent Warheads” (J Med Chem, 2018):
Active and inactive are the calls of the source. The calls are words filed in the database; no cut-off is given here.

Key:
[1] = system: MDA-MB-231; test: Induction of apoptosis in human MDA-MB-231 cells assessed as live cells at 10 uM after 48 hrs by Annexin V-FITC/propidium iodide staining based flow cytometry (reference value: 90.35%); type: functional
[2] = system: MDA-MB-231; test: Induction of apoptosis in human MDA-MB-231 cells assessed as upregulation of cleaved PARP after 48 hrs by Western blot analysis; type: functional, cell-based
Method in brief: (§1)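 MDA-MB-231 cells were exposed to DMSO or compound at several concentrations for 48 h, then lysed. Protein was measured by Bradford with a BSA standard. 40 μg total protein was run on SDS-PAGE and transferred to nitrocellulose, then blocked with 5% milk. Primary antibodies were applied overnight: Bcl-2 1:200, cleaved PARP 1:500, NF-κB 1:1000, Bax 1:1000, β-actin 1:2000. Detection was by ECL.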

[3] = system: MDA-MB-231; test: Downregulation of NF-kB p65 protein expression in human MDA-MB-231 cells after 48 hrs by Western blot analysis; type: functional, cell-based; method in brief: as §1
[4] = system: SK-BR-3; test: Antiproliferative activity against human SK-BR-3 cells after 72 hrs by MTT assay; type: functional, cell-based
Method in brief: (§2)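 MTT proliferation assay. Cells were seeded at 1 × 10^4 per well and exposed to DMSO or compound at 0.1, 0.33, 1.0, 3.3 and 10 μM for 72 h. MTT reagent was added, and OD at 560 nm was read after 1 h at 37°C. Each concentration was tested in quadruplicate wells.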

[5] = system: MDA-MB-231; test: Induction of apoptosis in human MDA-MB-231 cells assessed as dead cells at 20 uM after 48 hrs by Annexin V-FITC/propidium iodide staining based flow cytometry (reference value: 1.5%); type: functional
[6] = system: MDA-MB-231; test: Induction of apoptosis in human MDA-MB-231 cells assessed as dead cells at 5 uM after 48 hrs by Annexin V-FITC/propidium iodide staining based flow cytometry (reference value: 1.5%); type: functional
[7] = Glutathione reactivity in pH 7.4 deuterated phosphate buffer assessed as GSH adduct formation at 10 mg after 1 hr in presence of 1.5 to 2 equiv of GSH by HRMS analysis
[8] = system: MDA-MB-468; test: Antiproliferative activity against human MDA-MB-468 cells after 72 hrs by MTT assay; type: functional, cell-based; method in brief: as §2
[9] = system: MDA-MB-231; test: Antitumor activity against human MDA-MB-231 cells xenografted in nude mouse assessed as tumor growth inhibition at 10 to 15 mg/kg, ip daily for 10 days; type: functional, organism-based
Method in brief: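 Orthotopic model: female nude mice, 6–8 weeks old. MDA-MB-231 cells (1.0 × 10^6 in PBS) were injected into the no. 3 mammary fat pad, and mice were randomized into 4 groups. Once tumors reached 80–100 mm3, mice received 10 or 15 mg/kg daily by intraperitoneal injection in DMSO vehicle. Tumor volume (0.5 × L × W2) and body weight were measured daily. Mean ± SEM.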

[10] = system: MDA-MB-231; test: Induction of apoptosis in human MDA-MB-231 cells assessed as live cells at 20 uM after 48 hrs by Annexin V-FITC/propidium iodide staining based flow cytometry (reference value: 90.35%); type: functional
[11] = system: MDA-MB-231; test: Induction of apoptosis in human MDA-MB-231 cells assessed as live cells at 1 uM after 48 hrs by Annexin V-FITC/propidium iodide staining based flow cytometry (reference value: 90.35%); type: functional
[12] = system: MDA-MB-231; test: Induction of apoptosis in human MDA-MB-231 cells assessed as late apoptotic cells at 20 uM after 48 hrs by Annexin V-FITC/propidium iodide staining based flow cytometry (reference value: 6.3%); type: functional
[13] = system: MDA-MB-231; test: Induction of apoptosis in human MDA-MB-231 cells assessed as late apoptotic cells at 15 uM after 48 hrs by Annexin V-FITC/propidium iodide staining based flow cytometry (reference value: 6.3%); type: functional
[14] = system: MDA-MB-231; test: Induction of apoptosis in human MDA-MB-231 cells assessed as live cells at 15 uM after 48 hrs by Annexin V-FITC/propidium iodide staining based flow cytometry (reference value: 90.35%); type: functional
[15] = system: MDA-MB-231; test: Induction of apoptosis in human MDA-MB-231 cells assessed as late apoptotic cells at 10 uM after 48 hrs by Annexin V-FITC/propidium iodide staining based flow cytometry (reference value: 6.3%); type: functional
[16] = system: MDA-MB-468; test: Inhibition of colony formation in human MDA-MB-468 cells after 2 weeks by crystal violet staining based assay; type: functional, cell-based
Method in brief: (§3)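 Cells were seeded at 600 per well (MDA-MB-231) or 800 per well (MDA-MB-468, SK-BR3, MCF-7). After 24 h they were exposed to 1, 5, 10, 15 or 20 μM, or DMSO, with medium plus compound renewed every 72 h for 2 weeks. Wells were PBS-washed, stained with 0.01% crystal violet for 10 min, washed, dried and photographed.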

[17] = system: MDA-MB-231; test: Induction of apoptosis in human MDA-MB-231 cells assessed as dead cells at 1 uM after 48 hrs by Annexin V-FITC/propidium iodide staining based flow cytometry (reference value: 1.5%); type: functional
[18] = system: MDA-MB-231; test: Induction of apoptosis in human MDA-MB-231 cells assessed as dead cells at 10 uM after 48 hrs by Annexin V-FITC/propidium iodide staining based flow cytometry (reference value: 1.5%); type: functional
[19] = system: SK-BR-3; test: Inhibition of colony formation in human SK-BR-3 cells after 2 weeks by crystal violet staining based assay; type: functional, cell-based; method in brief: as §3
[20] = system: MDA-MB-231; test: Induction of apoptosis in human MDA-MB-231 cells assessed as late apoptotic cells at 1 uM after 48 hrs by Annexin V-FITC/propidium iodide staining based flow cytometry (reference value: 6.3%); type: functional
[21] = system: MCF7; test: Inhibition of colony formation in human MCF7 cells after 2 weeks by crystal violet staining based assay; type: functional, cell-based; method in brief: as §3
[22] = system: MDA-MB-231; test: Induction of apoptosis in human MDA-MB-231 cells assessed as live cells at 5 uM after 48 hrs by Annexin V-FITC/propidium iodide staining based flow cytometry (reference value: 90.35%); type: functional
[23] = system: MDA-MB-231; test: Inhibition of colony formation in human MDA-MB-231 cells after 2 weeks by crystal violet staining based assay; type: functional, cell-based; method in brief: as §3
[24] = Glutathione reactivity in pH 7.4 deuterated phosphate buffer assessed as reaction half life at 10 mg up to 120 mins in presence of 1.5 to 2 equiv of GSH by 1H NMR analysis; type: physicochemical; conditions: pH 7.4, 2 h
Method in brief: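 Glutathione (1.5–2 equiv) was incubated with compound at 37°C in DMSO-d6 mixed with sodium phosphate buffer in D2O, pH 7.4. Reactivity was monitored by 1H NMR.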

[25] = system: MDA-MB-231; test: Induction of apoptosis in human MDA-MB-231 cells assessed as early apoptotic cells at 5 uM after 48 hrs by Annexin V-FITC/propidium iodide staining based flow cytometry (reference value: 1.85%); type: functional
[26] = system: MDA-MB-231; test: Induction of apoptosis in human MDA-MB-231 cells after 48 hrs by Annexin V-FITC/propidium iodide staining based flow cytometry; type: functional, cell-based
[27] = system: MCF7; test: Antiproliferative activity against human MCF7 cells after 72 hrs by MTT assay; type: functional, cell-based; method in brief: as §2
[28] = system: MCF-10A; test: Antiproliferative activity against human MCF10A cells up to 100 uM after 48 hrs by MTT assay
[29] = system: MDA-MB-231; test: Induction of apoptosis in human MDA-MB-231 cells assessed as reduction in Bcl2 to Bax ratio at 1 to 20 uM after 48 hrs by Western blot analysis; type: functional, cell-based; method in brief: as §1
[30] = system: MDA-MB-231; test: Antiproliferative activity against human MDA-MB-231 cells after 72 hrs by MTT assay; type: functional, cell-based; method in brief: as §2
[31] = system: MDA-MB-231; test: Induction of apoptosis in human MDA-MB-231 cells assessed as late apoptotic cells at 5 uM after 48 hrs by Annexin V-FITC/propidium iodide staining based flow cytometry (reference value: 6.3%); type: functional
[32] = system: MDA-MB-231; test: Induction of apoptosis in human MDA-MB-231 cells assessed as early apoptotic cells at 10 uM after 48 hrs by Annexin V-FITC/propidium iodide staining based flow cytometry (reference value: 1.85%); type: functional
[33] = system: MDA-MB-231; test: Induction of apoptosis in human MDA-MB-231 cells assessed as early apoptotic cells at 20 uM after 48 hrs by Annexin V-FITC/propidium iodide staining based flow cytometry (reference value: 1.85%); type: functional
[34] = system: MDA-MB-231; test: Induction of apoptosis in human MDA-MB-231 cells assessed as early apoptotic cells at 15 uM after 48 hrs by Annexin V-FITC/propidium iodide staining based flow cytometry (reference value: 1.85%); type: functional
[35] = system: MDA-MB-231; test: Induction of apoptosis in human MDA-MB-231 cells assessed as early apoptotic cells at 1 uM after 48 hrs by Annexin V-FITC/propidium iodide staining based flow cytometry (reference value: 1.85%); type: functional

C=CC(=O)N1CC12C(=O)[C@@]13[C@@H]4OC(C)(C)O[C@@]15OC[C@@]1([C@H]([C@@H]5O)C(C)(C)CC[C@@H]1O)[C@@H]3CC[C@H]42 (some centres not stated)
Activity [1]: 79.05%
Activity [2]: Dose-dependent effect
Activity [3]: Dose-dependent effect
Activity [4]: Dose-dependent effect
Activity [5]: 2.05%
Activity [6]: 1.75%
Drug metabolism [7]: Metabolite detected
Activity [8]: Dose-dependent effect
TGI [9]: Active
Activity [10]: 50.35%
Activity [11]: 89.5%
Activity [12]: 44.65%
Activity [13]: 21.6%
Activity [14]: 70.25%
Activity [15]: 12.75%
inhibition [16]: Active
Activity [17]: 1.95%
Activity [18]: 2.75%
inhibition [19]: Active
Activity [20]: 6.05%
inhibition [21]: Active
Activity [22]: 87.95%
inhibition [23]: Active
t1/2 [24]: 30 to 60 min
Activity [25]: 3.6%
Activity [26]: Dose-dependent effect
Activity [27]: Dose-dependent effect
IC50 ([27]; MCF7, 72 h): 9.39 µM
Activity [28]: Non-Toxic
Activity [29]: Active
Activity [30]: Dose-dependent effect
IC50 ([30]; MDA-MB-231, 72 h): 8.32 µM
Activity [31]: 6.7%
Activity [32]: 5.45%
Activity [33]: 2.95%
Activity [34]: 5.2%
Activity [35]: 2.5%
